KCNQ1 inh: inhibitors of human KCNQ1 potassium channel; CHO-K1 KCNQ1, FluxOR thallium flux fluorescence; stronger effect = higher value; 310,000 tested, 1.3% active; B-score at 10 µM; P51787; AID 2642;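 active = compounds whose thallium flux B-score, printed positive for inhibition, exceeds three library SD while starting fluorescence stays within three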;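 note: channel opened by potassium depolarization with thallium stimulus after 20 min compound exposure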
hERG protect: hERG (human) protection from proarrhythmic block; Q12809; 310,000 tested, 0.51% active; CHO-hERG, FluxOR thallium flux, dofetilide IC70 present; AID 1511; activation (rescue from dofetilide block), less the hit threshold, % at 10 µM;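 active = activation above the mean of controls blocked by dofetilide plus 5 SD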;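 note: thallium influx through hERG after potassium depolarization seen as dye fluorescence rise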
KCNQ1 pot: potentiators or activators of human KCNQ1 potassium channel | 310,000 tested, 0.35% active | P51787 | B-score at 10 µM | CHO-K1 KCNQ1, thallium flux FluxOR fluorescence; stronger effect = higher value | AID 2648;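 active = fluorescence ratio B-score, a plate-corrected score, at least three library SD, with initial intensity B-score within 5 SD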
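Medium – assay buffer, equal DMSO in all wells · Material – CHO-K1 cell line with stable KCNQ1 potassium channel expression · Signal – kinetic FluxOR thallium fluorescence, 10-s 1-Hz baseline, 110-s post-stimulus read · Compound – single concentration per compound, DMSO matched to controls · Schedule – 37 °C overnight plating, 90-min dark dye load, 20-min compound pretreatment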
KCNK9 block: human KCNK9 channel inhibition; B-score at 10 µM; 310,000 tested, 1.2% active; AID 488922; HEK293 KCNK9, FluxOR thallium flux fluorescence; stronger effect = lower value; Q9NPC2;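 active = ratio B-score over 3 SD below the library mean, with starting fluorescence within 5 SD of its mean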;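 note: negative B-score means less thallium flux so channel inhibition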
Target sequence (Q9NPC2 whole entry, looked up): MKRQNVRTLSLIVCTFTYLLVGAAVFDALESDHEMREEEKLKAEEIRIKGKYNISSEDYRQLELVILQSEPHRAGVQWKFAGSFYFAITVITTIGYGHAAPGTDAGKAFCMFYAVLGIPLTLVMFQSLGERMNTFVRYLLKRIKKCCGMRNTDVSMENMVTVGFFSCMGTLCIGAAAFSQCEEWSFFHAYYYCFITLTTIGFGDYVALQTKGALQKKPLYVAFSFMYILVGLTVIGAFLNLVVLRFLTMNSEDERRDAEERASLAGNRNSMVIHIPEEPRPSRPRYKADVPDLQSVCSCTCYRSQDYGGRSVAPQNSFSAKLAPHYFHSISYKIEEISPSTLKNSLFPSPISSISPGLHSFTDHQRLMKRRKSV
KCNK3 block: human KCNK3 channel inhibition, primary screen. O14649. CHO-KCNK3 thallium flux, FluxOR fluorescence; stronger effect = lower value. B-score at 10 µM. 340,000 tested, 0.84% active. AID 602410;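 active = B-score under library mean minus 4 SD, starting fluorescence ratio at most library mean plus 5 SD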;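 note: more negative B-score means stronger inhibition of thallium flux through KCNK3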
KCNK3 confirm: confirmation of human KCNK3 two-pore domain potassium channel inhibitors; shares compounds with KCNK3 block; CHO-KCNK3 thallium flux, FluxOR fluorescence; 0% buffer, 100% carvedilol maximal block; ratio percent of control, % at 10 µM; 2,400 tested, 99% active; AID 651638;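 active = ratio percent of control, averaged over triplicates, above buffer control mean plus 5 SD, cut at about 64% in these data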;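 note: ratio is the fluorescence rise from min to max over baseline after thallium stimulus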
KCNK3 uninduced: KCNK3 inhibitor counter-screen hit in non-induced cells; shares compounds with KCNK3 block; non-induced KCNK3 parental cells, FluxOR thallium flux; stronger effect = lower value; thallium flux ratio (lower = more inhibition) at 10 µM; 2,400 tested, 40% active; AID 651747;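 active = thallium flux ratio, averaged over three wells, more than 5 SD below the buffer control mean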;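 note: host cells are CHO cells without KCNK3 induction; ratio is peak minus trough fluorescence over baseline then normalized to buffer controls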
Starred values were filed as active, the others as inactive. Only some compounds are listed: those with a hit (about 3.1% of all), similar ones and a draw of the others.

`O=c1oc2cc(Oc3c([N+](=O)[O-])cc(C(F)(F)F)cc3[N+](=O)[O-])ccc2c2c1CCCC2` gave KCNQ1 inh 11*, hERG protect -21, KCNQ1 pot inactive, KCNK9 block inactive, KCNK3 block -9.7*, KCNK3 confirm 136* and KCNK3 uninduced 0.14*.
`Cc1ccc(N2CC(C(=O)Nc3cccnc3)CC2=O)cc1Cl` (stereo unspecified) gave KCNQ1 inh inactive, hERG protect -7, KCNQ1 pot inactive, KCNK9 block inactive and KCNK3 block inactive.
Screening COc1ccc(NC(=O)CN(C)C(=O)c2ccc(NS(=O)(=O)c3ccc4[nH]c(=O)[nH]c4c3)cc2)cc1 returned KCNQ1 inh inactive, hERG protect -4, KCNQ1 pot inactive, KCNK9 block inactive and KCNK3 block inactive.
For CN(c1ccccc1)c1nc(N)c([N+](=O)[O-])c(Nc2ccc(F)cc2)n1 the results were KCNQ1 inh inactive, hERG protect -11, KCNQ1 pot inactive, KCNK9 block inactive and KCNK3 block inactive.
Screening COCCNC(=O)c1ccccc1NC(=O)Cc1ccccc1[N+](=O)[O-] returned KCNQ1 inh inactive, hERG protect -12, KCNQ1 pot inactive, KCNK9 block inactive, KCNK3 block -9.9*, KCNK3 confirm 0 and KCNK3 uninduced inactive.
For CC(=O)OC(COc1cccc(C)c1)Cn1cnc2ccccc21 (stereo unspecified) the results were KCNQ1 inh inactive, hERG protect -11, KCNQ1 pot inactive, KCNK9 block inactive, KCNK3 block -9.4*, KCNK3 confirm 126* and KCNK3 uninduced 0.16*.
For COc1ccc(OC)c(NC(=O)C2CCN(C(=O)c3cccs3)CC2)c1 the results were KCNQ1 inh inactive, hERG protect -10, KCNQ1 pot inactive, KCNK9 block inactive and KCNK3 block inactive.
`Cc1cc(C(=O)Nn2c(C3CCCCC3)nc3ccccc3c2=O)ccc1[N+](=O)[O-]` gave KCNQ1 inh inactive, hERG protect -6, KCNQ1 pot inactive, KCNK9 block inactive and KCNK3 block inactive.
`COc1cccc(-c2nn(-c3ccc(C)cc3)cc2C(=O)N2CCc3cc(OC)c(OC)cc3C2)c1` gave KCNQ1 inh inactive, hERG protect -23, KCNQ1 pot inactive, KCNK9 block inactive, KCNK3 block -9.8*, KCNK3 confirm 104* and KCNK3 uninduced 0.14*.
`C=CCn1c(Sc2ncc([N+](=O)[O-])s2)n[nH]c1=O` gave KCNQ1 inh 7*, hERG protect -12, KCNQ1 pot inactive, KCNK9 block inactive, KCNK3 block -9.3*, KCNK3 confirm 144* and KCNK3 uninduced 0.083*.
COc1ccc(OC)c(/C=C2/Sc3ccccc3C2=O)c1 was read as KCNQ1 inh inactive, hERG protect -7, KCNQ1 pot inactive, KCNK9 block -7.2*, KCNK3 block -11*, KCNK3 confirm 110* and KCNK3 uninduced 0.12*.
Cc1ccc(S(=O)(=O)N(C)c2ccc(OCc3cccc(C)c3)cc2)cc1 was read as KCNQ1 inh inactive, hERG protect -14, KCNQ1 pot inactive, KCNK9 block inactive, KCNK3 block -9.3*, KCNK3 confirm 108* and KCNK3 uninduced 0.15*.
O=C(Cc1ccccc1F)Nc1nc(-c2ccc(F)cc2)cs1 was read as KCNQ1 inh inactive, hERG protect -5, KCNQ1 pot inactive, KCNK9 block inactive, KCNK3 block -11*, KCNK3 confirm 126* and KCNK3 uninduced inactive.
`C/C(=N\Nc1ccc([N+](=O)[O-])cc1[N+](=O)[O-])C(C)C(C)C` (stereo unspecified) gave KCNQ1 inh 8*, hERG protect -8, KCNQ1 pot inactive, KCNK9 block inactive, KCNK3 block -9.2*, KCNK3 confirm 93* and KCNK3 uninduced 0.14*.
For CC(=O)OCC(=O)Nc1ccc(Br)c(C)c1 the results were KCNQ1 inh inactive, hERG protect -9, KCNQ1 pot inactive, KCNK9 block inactive and KCNK3 block inactive.
COc1ccc(NC(=O)CN2CCN(CC(=O)Nc3ccc(OC)cc3)CC2)cc1 was read as KCNQ1 inh inactive, hERG protect -6, KCNQ1 pot inactive, KCNK9 block inactive and KCNK3 block inactive.
Screening N#C/C(=C\c1ccc(O)cc1)c1nc2ccccc2o1 returned KCNQ1 inh inactive, hERG protect -18, KCNQ1 pot inactive, KCNK9 block inactive, KCNK3 block -11*, KCNK3 confirm 130* and KCNK3 uninduced 0.12*.
`CCN(c1ccccc1)S(=O)(=O)c1ccc(Oc2ccc(C(C)=O)cc2OC)nc1` gave KCNK3 block inactive.
For Cc1nn(S(=O)(=O)c2ccccc2)c(C)c1S(=O)(=O)N1CCOCC1 the results were KCNQ1 inh inactive, hERG protect -5, KCNQ1 pot inactive, KCNK9 block inactive and KCNK3 block inactive.
O=C(Nc1cc(Sc2ccccn2)cc([N+](=O)[O-])c1)c1cccc(F)c1 was read as KCNQ1 inh inactive, hERG protect -13, KCNQ1 pot inactive, KCNK9 block inactive and KCNK3 block inactive.
For CN(C)C(CNc1ncnc2sccc12)c1cccs1 (stereo unspecified) the results were KCNQ1 inh inactive, hERG protect -20, KCNQ1 pot inactive, KCNK9 block inactive and KCNK3 block inactive.
COc1ccc2c(c1)C(c1cccs1)=NNC(c1ccncc1)=N2 was read as KCNQ1 inh inactive, hERG protect -9, KCNQ1 pot inactive, KCNK9 block inactive, KCNK3 block -8.8*, KCNK3 confirm 66* and KCNK3 uninduced inactive.
For Cc1cc(NC(=O)c2ccc(Cl)c(S(=O)(=O)N3CCCCC3)c2)no1 the results were KCNQ1 inh inactive, hERG protect -13, KCNQ1 pot inactive, KCNK9 block inactive and KCNK3 block inactive.
Screening CC(=O)c1cnc(N(C)C)s1 returned KCNQ1 inh inactive, hERG protect -9, KCNQ1 pot inactive, KCNK9 block inactive and KCNK3 block inactive.
COc1ccc(C2=NS(=O)(=O)N(C)C(C(=O)Nc3cc(C)ccc3O)=C2)cc1OC was read as KCNQ1 inh 9*, hERG protect -35, KCNQ1 pot inactive, KCNK9 block inactive, KCNK3 block -9.2*, KCNK3 confirm 95* and KCNK3 uninduced inactive.
For O=C1OC[C@H](Cc2ccc3c(c2)OCO3)/C1=C\c1ccc2c(c1)OCO2 the results were KCNQ1 inh inactive, hERG protect -11, KCNQ1 pot inactive, KCNK9 block inactive, KCNK3 block -9.7*, KCNK3 confirm 133* and KCNK3 uninduced inactive.
`CC(C)C(=O)Nc1ccc(NC(=O)c2ccc(COc3ccccc3)cc2)cc1` gave KCNQ1 inh inactive, hERG protect -2, KCNQ1 pot inactive, KCNK9 block inactive and KCNK3 block inactive.
For Cc1ccc(C(C#N)c2ccc(C(=O)c3ccc(F)cc3)cc2)cc1 (stereo unspecified) the results were KCNQ1 inh 13*, hERG protect -14, KCNQ1 pot inactive, KCNK9 block inactive, KCNK3 block -8.8*, KCNK3 confirm 99* and KCNK3 uninduced 0.12*.

Assay outcomes from PubChem.
